According to the EternaBench riboswitch data:

System: MS2 coat protein
Experiment: apparent Kd, MS2 coat protein; higher = weaker binding; RNA-MaP array; FMN 200 µM where present
How it was run: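 The apparent Kd is reported as the median of filtered per-cluster binding-curve fits. To get these curves, designs transcribed by stalled E. coli RNA polymerase on Illumina sequencing-chip clusters were titrated with SNAP-549-labelled MS2 coat protein from 0.7 or 1.5 nM, doubling to 3 µM. Titrations were run without and then with constant ligand in 100 mM Tris-HCl pH 7.5, 80 mM KCl, 4 mM MgCl2, BSA, DTT, yeast tRNA and Tween-20, and green signal was normalised to red-channel RNA signal and control-cluster median Fmax.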

[1] = designed as: OFF switch for flavin mononucleotide, no ligand
[2] = ligand present: flavin mononucleotide, designed as: OFF switch for flavin mononucleotide
[3] = designed as: ON switch for flavin mononucleotide, no ligand
[4] = ligand present: flavin mononucleotide, designed as: ON switch for flavin mononucleotide

“CUUUAGUGAGGAUAUCAGUAGUAGAACAAUAGUACUACUACUGAGAAGGCACAUGAGGAUCACCCAUGUUCCUC” was tested. Which “apparent Kd” value [1] did it give?
Its value is 31 nM.

And the “apparent Kd” value [2]?
Its value is 157 nM.

How did the “apparent Kd” value [1] turn out when “UCAUUAUAAAUCCAUCAUAACUACAUGAGGAUCACCCAUGUGCAGGAUAUCGAUUAUUUAACUAACGAGAAGGGCAUUUACAGA” was run?
Its value is 50.1 nM.

What about the “apparent Kd” value [2] of the same sequence?
The value was 169 nM.

For “CUUUAGUGAGGAUAUCAGUAGUAAUACAAUAGUAUUAUUACUGAGAAGGCACAUGAGGAUCACCCAUGUUCCUC”, which “apparent Kd” value [1] is on record?
Its value is 29.4 nM.

What about the “apparent Kd” value [2] of the same sequence?
Its value is 120 nM.

Which results are given for “GUCGGAAACGACAAAAGUAUGGAUCCAGAAGGCAUGAAACAUGAGGAUCACCCAUGUCAAAGACAUGAGGAUAUGGAUCCAUAC”?
apparent Kd [3]: 4.06 nM; apparent Kd [4]: 3.19 nM

How did the “apparent Kd” value [1] turn out when “GUAGAGUAAGGAUAUUGUGAAUAGGAUAGAAUGGUUAGAAACAAGAAGGUACAUGAGGAUCACCCAUGUAAUGU” was run?
Its value is 22.1 nM.

And the “apparent Kd” value [2]?
The value was 19.8 nM.

For “AGUCGGAGCAGAGGAUAUUACAUGAGGAUCACCCAUGUAUAAAGAUCAAGCUGGAAACAGCAAUGUAAGAAGGCUGCUCCGACA”, which “apparent Kd” value [1] is on record?
The value was 57.4 nM.

And the “apparent Kd” value [2]?
Its value is 321 nM.

With “GUAGCAUACCAAGGAUAUUCAGGGCGUGGAUAGACAUGAGGAUCACCCAUGUGGCGAAAGCCUAGGGAGAAGGUGGAAUGCUAC” as the sequence, how does the “apparent Kd” value [3] read?
The value was 36.1 nM.

What about the “apparent Kd” value [4] of the same sequence?
The value was 20.1 nM.

Which “apparent Kd” value [1] does the source give for “AGCUGGUGACAGCAUCGAGCUUAACAUGAGGAUCACCCAUGUAGAAGGCUGUACGGUUACCGUACAGAGGAUAUACAUAGCUCG” here?
The value was 6.79 nM.

What about the “apparent Kd” value [2] of the same sequence?
The value was 7.04 nM.

“CGCUACAGCCAGAAGGACAUGAGGAUCACCCAUGUAGGAUAUGGGAGACGCGGUCCAGUGUAGAGAAACUACGCUACUGUAGCG” was tested. Which “apparent Kd” value [3] did it give?
The value was 87.3 nM.

And the “apparent Kd” value [4]?
Its value is 73.4 nM.

Which results are given for “UGUUGUAUUACAGGAUAUCUGUUAUUUUUAUUUAGAGAAGGGUAUUCACAUGAGGAUCACCCAUGUAUAUACGAGGAAGUUGUG”?
apparent Kd [3]: 57.3 nM; apparent Kd [4]: 61.4 nM

With “GGUUGGCGAGGAUAUACAUGAGGAUCACCCAUGUGGUCCUGCGGUGGUUUCGCCCUUUGUAGAAGGCGCGGGUC” as the sequence, how does the “apparent Kd” value [1] read?
Its value is 40.9 nM.

And the “apparent Kd” value [2]?
The value was 40.5 nM.

What does the source list for “GUAGUACAUGAGGAUCACCCAUGUGUAGAAGCAUGAGGAUAUGUCAGUCCAUGAAAAACGAUAGAAGGCAUGGUGA”?
apparent Kd [3]: 178 nM; apparent Kd [4]: 176 nM

What does the source list for “UCAUUUCUGUAAGGAUAUAUAAACAUGACGAUACAUGAGGAUCACCCAUGUAUAGAAGGUACAAAUACAUAUAAUGCAAUGUUC”?
apparent Kd [1]: 16.9 nM; apparent Kd [2]: 12.9 nM

For “AGAUGUACCUAGGAUAUCCGUCGAAUUGGACUAGGAGAAGGAGGUACAUGAGGAUCACCCAUGUAUGACUCCUG”, which “apparent Kd” value [1] is on record?
The value was 10.5 nM.

What about the “apparent Kd” value [2] of the same sequence?
The value was 13.1 nM.

With “GUGCCGAACCUAGGAUAUCUUAUCGGGUUCCGCCGUGGCUUAGCGACAUGAGGAUCACCCAUGUAAGAGAAGGAGGUGGCGGAG” as the sequence, how does the “apparent Kd” value [1] read?
Its value is 128 nM.

And the “apparent Kd” value [2]?
Its value is 135 nM.

For “AUAGUACAUGAGGAUCACCCAUGUCAGGAUAUCGGAUGUGACAUGAAAAAAAUGUUAAUGAGAAGGGACUAUAA”, which “apparent Kd” value [1] is on record?
The value was 43.6 nM.

And the “apparent Kd” value [2]?
The value was 49 nM.

How did the “apparent Kd” value [3] turn out when “UUUAUUUUUACAGGAUAUCAUCUAUAUAACUCAUGCACAUGUUUACAUGAGGAUCACCCAUGUUUUGAGAAGGGUAAUGAAACA” was run?
The value was 440 nM.

And the “apparent Kd” value [4]?
Its value is 228 nM.

How did the “apparent Kd” value [3] turn out when “UCAUUUAUUACAGGAUAUGUUAGUAUACAGUUGUUUGGUUAUUACAUAUUAACAGAAGGGUAGAACAUGAGGAUCACCCAUGUA” was run?
Its value is 95.7 nM.

And the “apparent Kd” value [4]?
The value was 52.3 nM.

“UAUAUGUCAGGAUAUUAGUUGAGUUAGAAUUUAUCCUCUGCUGAGAAGGGACAUGAGGAUCACCCAUGUUCCUC” was tested. Which “apparent Kd” value [1] did it give?
The value was 15.1 nM.

And the “apparent Kd” value [2]?
The value was 31.5 nM.

For “AUCAGCUCGUCAGGAUAUCCGUCACUGCGUCAGCAGUGUGGUAAGAUCACAUGAGGAUCACCCAUGUAGAAGGGACGAGCUGAU”, which “apparent Kd” value [1] is on record?
The value was 6.08 nM.

And the “apparent Kd” value [2]?
The value was 6.5 nM.

Which “apparent Kd” value [3] does the source give for “CGCUAAGAUGGGUUUAAUGGAGCAUAGGAUAUGCUUGUACAUGAGGAUCACCCAUGUAAUAUUGUGCAGAAGGGUGCAUUUGCG” here?
The value was 126 nM.

What about the “apparent Kd” value [4] of the same sequence?
Its value is 75.1 nM.

What does the source list for “UGUAUGGACAGAGGAUAUGCCGAUAGGAUUUACUAUCGAAGAAUCCUCACAUGAGGAUCACCCAUGUAGAAGGCUGUCCAUACU”?
apparent Kd [1]: 8.14 nM; apparent Kd [2]: 38.4 nM

How did the “apparent Kd” value [3] turn out when “GCCAUCGCAUGAGGAUAUGGUCACGUUUCGUGACCAGAAGGCAUGUCAAUAGACAUGAGGAUCACCCAUGUAGUUAAGAUGGCA” was run?
The value was 680 nM.

What about the “apparent Kd” value [4] of the same sequence?
The value was 59.8 nM.

Which results are given for “AGUUAAUAUCGAGGAUAUCCUCAUCUACAUGAGGAUCACCCAUGUAAACAUGGAGAAGGCGAUAUUAACAGCAUGUUACAUGCA”?
apparent Kd [3]: 259 nM; apparent Kd [4]: 14.9 nM

Which “apparent Kd” value [1] does the source give for “CGAUAACAUAGUUAUCCGUAACGGACAUGAGGAUCACCCAUGUAGGAUAUGUUACUCAACGAGUAACAGAAGGACAUGAGUCUU” here?
Its value is 38.2 nM.

And the “apparent Kd” value [2]?
The value was 324 nM.

Which results are given for “CGUAUGUCAGGAUAUGCGUAUGCCGCCCAGGACAGGCGGCAGCAGAAGGGACAUGAGGAUCACCCAUGUUCGGG”?
apparent Kd [1]: 68.3 nM; apparent Kd [2]: 59.5 nM

For “CCUAUGUAAGGAUAUAGCCACAUUACGAAUAAGUAGUGUGGCUAGAAGGUACAUGAGGAUCACCCAUGUAUGGG”, which “apparent Kd” value [1] is on record?
The value was 195 nM.

And the “apparent Kd” value [2]?
The value was 40.6 nM.
